Laboratory results as given in ChEMBL document CHEMBL3232920, “Targeting carnitine biosynthesis: discovery of new inhibitors against γ-butyrobetaine hydroxylase” (J Med Chem, 2014).

What follows are compounds tested against T1, Gamma-butyrobetaine dioxygenase (Homo sapiens, UniProt O75936) (assay: Inhibition of human recombinant BBOX expressed in Saccharomyces cerevisiae AH22 assessed as formation of carnitine from gamma-butyrobetaine preincubated for 15 mins measured after 30 mins by UPLC-MS/MS analysis).
T1 sequence (O75936 whole entry): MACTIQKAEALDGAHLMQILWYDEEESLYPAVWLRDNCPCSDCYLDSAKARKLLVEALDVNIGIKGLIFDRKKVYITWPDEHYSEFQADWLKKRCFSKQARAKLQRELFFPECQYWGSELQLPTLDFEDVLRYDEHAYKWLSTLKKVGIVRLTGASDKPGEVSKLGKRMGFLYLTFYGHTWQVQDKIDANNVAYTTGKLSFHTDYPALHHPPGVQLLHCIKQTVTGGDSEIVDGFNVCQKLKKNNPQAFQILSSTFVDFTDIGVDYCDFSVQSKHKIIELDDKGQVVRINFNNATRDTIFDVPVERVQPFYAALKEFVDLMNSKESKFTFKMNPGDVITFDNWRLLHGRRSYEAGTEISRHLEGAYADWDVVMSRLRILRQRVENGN
Procedure, shortened: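 His-tagged BBOX purified by Ni affinity, desalting and Mono Q; tag cut with TEV. Assay (0.2 mL) held 20 mM K phosphate pH 7.0, 20 mM KCl, 3 mM 2-oxoglutarate, 0.25 mM Fe(II), 10 mM ascorbate, catalase and 0.6 μg enzyme. Screen at 100 or 1000 μM, then 6–8 concentrations. GBB 200 μM added after preincubation, 37 °C; stopped with cold acetonitrile/methanol. Logistic-fit IC50, mean ± SD of three experiments.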

Question: `CCN(CCC(=O)[O-])[N+](C)(C)C` was tested. Which IC50 did it give?
Answer: Its IC50 is 2.8 µM.

Question: For `CC[N+](C)(CC)NCCC(=O)O`, which IC50 is on record?
Answer: The IC50 was over 1000 µM.

Question: Which IC50 does the source give for `C[N+](C)(CCO)NCCC(=O)[O-]` here?
Answer: Its IC50 is 1000 µM.

Question: For `CC[N+](C)(C)N(C)CCC(=O)[O-]`, which IC50 is on record?
Answer: Its IC50 is 7.2 µM.

Question: `C[S+](C)CCCC(=O)[O-]` was tested. Which IC50 did it give?
Answer: Its IC50 is 388 µM.

Question: With `C[N+](C)(C)C/C=C/C(=O)[O-]` as the compound, how does the IC50 read?
Answer: Its IC50 is 3.8 µM.

Question: `C=CC[N+](C)(C)CCCC(=O)[O-]` was tested. Which IC50 did it give?
Answer: The IC50 was 2.7 µM.

Question: Which IC50 does the source give for `C[N+](C)(CBr)CCCC(=O)[O-]` here?
Answer: Its IC50 is over 1000 µM.

Question: For `CCCC[N+](C)(C)CCCC(=O)[O-]`, which IC50 is on record?
Answer: Its IC50 is over 1000 µM.

Question: How did the IC50 turn out when `CC[N+](C)(C)CCCS(=O)(=O)[O-]` [ETHYL DIMETHYL AMMONIO PROPANE SULFONATE] was run?
Answer: Its IC50 is 6.7 µM.

Question: Which IC50 does the source give for `C[N+](C)(C)CCCP(=O)(O)O` here?
Answer: The IC50 was 0.1 µM.

Question: `CC[N+](C)(CC)CCCC(=O)[O-]` was tested. Which IC50 did it give?
Answer: The IC50 was 100 µM.

Question: How did the IC50 turn out when `C[N+](C)(C)CCCCC(=O)[O-]` was run?
Answer: Its IC50 is over 1000 µM.

Question: For `CN(CCC(=O)[O-])[N+](C)(C)C`, which IC50 is on record?
Answer: Its IC50 is 0.09 µM.

Question: For `C#CC[N+](C)(C)CCCC(=O)[O-]`, which IC50 is on record?
Answer: Its IC50 is 1.4 µM.

Question: `CCC[N+](C)(C)CCCC(=O)[O-]` was tested. Which IC50 did it give?
Answer: Its IC50 is over 1000 µM.

Question: `C[N+](C)(CCCC(=O)[O-])C1CC1` was tested. Which IC50 did it give?
Answer: The IC50 was 2.1 µM.

Question: `C#CC[N+](C)(C)NCCC(=O)O` was tested. Which IC50 did it give?
Answer: Its IC50 is 24 µM.

Question: With `CC[N+](C)(C)NCCC(=O)[O-]` as the compound, how does the IC50 read?
Answer: Its IC50 is 140 µM.

Question: How did the IC50 turn out when `C[N+](C)(CI)CCCC(=O)[O-]` was run?
Answer: Its IC50 is 1000 µM.

Question: `C[N+](C)(C)CCCc1nnn[nH]1` was tested. Which IC50 did it give?
Answer: Its IC50 is over 1000 µM.

Question: With `C[N+](C)(CCCl)NCCC(=O)O` as the compound, how does the IC50 read?
Answer: Its IC50 is 10.2 µM.

Question: Which IC50 does the source give for `C[N+](C)(C)C1CCCC(C(=O)[O-])C1` (stereo not given) here?
Answer: Its IC50 is over 1000 µM.

Question: `C[N+](C)(C)CC(Cl)CC(=O)O` (stereo not given) was tested. Which IC50 did it give?
Answer: Its IC50 is 459 µM.

Question: For `C[N+](C)(CCCC(=O)[O-])C1CCC1`, which IC50 is on record?
Answer: The IC50 was 0.81 µM.

Question: For `COC[N+](C)(C)CCCC(=O)[O-]`, which IC50 is on record?
Answer: Its IC50 is over 1000 µM.

Question: Which IC50 does the source give for `CC[N+](C)(C)CCC[PH](=O)[O-]` here?
Answer: Its IC50 is 0.53 µM.

Question: Which IC50 does the source give for `CC(C)[N+](C)(C)NCCC(=O)[O-]` here?
Answer: Its IC50 is over 1000 µM.

Question: Which IC50 does the source give for `C[N+](C)(CCO)CCCC(=O)[O-]` here?
Answer: Its IC50 is 1000 µM.

Question: Which IC50 does the source give for `C[N+](C)(CCCC(=O)[O-])CC1CC1` here?
Answer: Its IC50 is over 1000 µM.

Question: For `C=C[N+](C)(C)CCCC(=O)[O-]`, which IC50 is on record?
Answer: Its IC50 is 127 µM.

Question: For `C[N+](C)(CCN)NCCC(=O)[O-]`, which IC50 is on record?
Answer: The IC50 was over 1000 µM.

Question: How did the IC50 turn out when `C[N+](C)(C)NCCP(=O)(O)O` was run?
Answer: The IC50 was 117 µM.

Question: Which IC50 does the source give for `O=C(O)CCCN1CCCC1` here?
Answer: The IC50 was 1000 µM.

Question: With `CCC[N+](C)(C)N(C)CCC(=O)[O-]` as the compound, how does the IC50 read?
Answer: The IC50 was 3.1 µM.

Question: With `CC(CCC(=O)[O-])[N+](C)(C)C` (stereo not given) as the compound, how does the IC50 read?
Answer: The IC50 was 343 µM.

Question: With `C[N+](C)(CCl)CCCC(=O)[O-]` as the compound, how does the IC50 read?
Answer: The IC50 was 268 µM.

Question: How did the IC50 turn out when `C[N+](C)(CCCl)CCCC(=O)O` was run?
Answer: Its IC50 is 0.26 µM.

Question: How did the IC50 turn out when `C[N+](C)(C)CCC[PH](=O)[O-]` was run?
Answer: The IC50 was 0.52 µM.

Question: For `C[N+](C)(CCCC(=O)[O-])C1CCCC1`, which IC50 is on record?
Answer: The IC50 was over 1000 µM.

Question: For `C[N+](C)(C)NCCS(=O)(=O)[O-]`, which IC50 is on record?
Answer: Its IC50 is 87 µM.

Question: `C[N+](C)(CCF)CCCC(=O)O` was tested. Which IC50 did it give?
Answer: The IC50 was 0.61 µM.

Question: `C[N+]1(CCCC(=O)O)CCCC1` was tested. Which IC50 did it give?
Answer: The IC50 was 0.49 µM.

Question: With `C[N+](C)(C)CCCS(=O)(=O)[O-]` as the compound, how does the IC50 read?
Answer: The IC50 was 1.7 µM.

Question: How did the IC50 turn out when `C[N+](C)(CCCC(=O)[O-])Cc1ccccc1` was run?
Answer: The IC50 was over 1000 µM.

Question: With `C[N+](C)(CCCC(=O)[O-])CC1CCC1` as the compound, how does the IC50 read?
Answer: Its IC50 is over 1000 µM.

Question: How did the IC50 turn out when `CC(C)[N+](C)(C)CCCC(=O)[O-]` was run?
Answer: The IC50 was 5.7 µM.

Question: With `C=CC[N+](C)(C)NCCC(=O)[O-]` as the compound, how does the IC50 read?
Answer: The IC50 was 119 µM.

Question: How did the IC50 turn out when `CC[N+](C)(C)CCCC(=O)[O-]` was run?
Answer: The IC50 was 3.3 µM.

Question: How did the IC50 turn out when `C=C[N+](C)(C)NCCC(=O)[O-]` was run?
Answer: Its IC50 is 6.8 µM.

Each compound was assayed against T2, Gamma-butyrobetaine dioxygenase (Homo sapiens) (UniProt O75936) (assay: Ratio of mildronate IC50 to compound IC50 for human recombinant BBOX).
T2 sequence (whole entry): T1 sequence (O75936 whole entry)

Question: Which Ratio IC50 does the source give for `CN(CCC(=O)[O-])[N+](C)(C)C` here?
Answer: The Ratio IC50 was 3.

Question: With `CC(CCC(=O)[O-])[N+](C)(C)C` (stereo not given) as the compound, how does the Ratio IC50 read?
Answer: Its Ratio IC50 is 3.

Question: With `C=C[N+](C)(C)NCCC(=O)[O-]` as the compound, how does the Ratio IC50 read?
Answer: The Ratio IC50 was 9.

The compounds below were run against T1, Gamma-butyrobetaine dioxygenase (assay: Binding affinity to purified human BBOX by isothermal titration calorimetry analysis).
Procedure, shortened: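 Human BBOX, purified and dialyzed, in 50 mM HEPES pH 7.4 with 100 mM KCl; cofactors and ligands dissolved in the same dialysate. N-oxalylglycine replaced 2-oxoglutarate and Ni(II) replaced Fe(II). Enzyme 26–75 μM per subunit. ITC at 25 °C: 0.2 μL first injection (discarded), then 19 × 2.0 μL. Dilution heats subtracted, low-c fitting, ≥3 repeats.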

Question: `CN(CCC(=O)[O-])[N+](C)(C)C` was tested. Which Kd did it give?
Answer: Its Kd is 9.3 µM.

Question: For `CC(CCC(=O)[O-])[N+](C)(C)C` (stereo not given), which Kd is on record?
Answer: The Kd was 4.1 µM.
